Assay results as given in ChEMBL document CHEMBL1145212, “Fluorinated diaryl sulfides as serotonin transporter ligands: synthesis, structure-activity relationship study, and in vivo evaluation of fluorine-18-labeled compounds as PET imaging agents” (J Med Chem, 2005).

Legend:
Settings in all cases: tested as the 18F-labelled form
[1] = target: Sodium-dependent serotonin transporter (Rattus norvegicus) (UniProt P31652); test: Specific binding of [18F]AFA in rat striatum after GBR-12935 treatment; n=3; type: functional, tissue-based
Summary of the method: (§1)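 Rats, three per group, were pretreated iv with blocker at 2 mg/kg in saline, or with saline as control, 10–15 min before tail-vein F-18 radioligand (about 20 µCi). Killed at 60 min and regional %ID/g determined. Specific binding = (region activity − cerebellum activity)/cerebellum activity; mean ± SD.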

[2] = target: Sodium-dependent serotonin transporter (Rattus norvegicus) (UniProt P31652); test: Specific binding of [18F]AFA in rat thalamus after GBR-12935 treatment; n=3; type: functional, tissue-based; summary of the method: as §1
[3] = target: Sodium-dependent serotonin transporter (Rattus norvegicus) (UniProt P31652); test: Specific binding of [18F]-AFA in rat striatum after citalopram treatment; n=3; type: functional, tissue-based; summary of the method: as §1
[4] = target: Sodium-dependent serotonin transporter (Rattus norvegicus) (UniProt P31652); test: Specific binding of [18F]-AFA in rat striatum after nisoxetine treatment; n=3; type: functional, tissue-based; summary of the method: as §1
[5] = target: Sodium-dependent serotonin transporter (Rattus norvegicus) (UniProt P31652); test: Specific binding of [18F]AFA in rat thalamus after citalopram treatment; n=3; type: functional, tissue-based; summary of the method: as §1
[6] = target: Sodium-dependent serotonin transporter (Rattus norvegicus) (UniProt P31652); test: Specific binding of [18F]AFA in rat thalamus after nisoxetine treatment; n=3; type: functional, tissue-based; summary of the method: as §1
[7] = target: Sodium-dependent serotonin transporter (Rattus norvegicus) (UniProt P31652); test: Specific binding of [18F]AFA in rat hippocampus after GBR-12935 treatment; n=3; type: functional, tissue-based; summary of the method: as §1
[8] = target: Sodium-dependent serotonin transporter (Rattus norvegicus) (UniProt P31652); test: Specific binding of [18F]AFA in rat hypothalamus after GBR-12935 treatment; n=3; type: functional, tissue-based; summary of the method: as §1
[9] = target: Sodium-dependent serotonin transporter (Rattus norvegicus) (UniProt P31652); test: Specific binding of [18F]AFA in rat hippocampus after citalopram treatment; n=3; type: functional, tissue-based; summary of the method: as §1
[10] = target: Sodium-dependent serotonin transporter (Rattus norvegicus) (UniProt P31652); test: Specific binding of [18F]AFA in rat hippocampus after nisoxetine treatment; n=3; type: functional, tissue-based; summary of the method: as §1
[11] = target: Sodium-dependent serotonin transporter (Rattus norvegicus) (UniProt P31652); test: Specific binding of [18F]AFA in rat frontal cortex after GBR-12935 treatment; n=3; type: functional, tissue-based; summary of the method: as §1
[12] = target: Sodium-dependent serotonin transporter (Rattus norvegicus) (UniProt P31652); test: Specific binding of [18F]AFA in rat hypothalamus after citalopram treatment; n=3; type: functional, tissue-based; summary of the method: as §1
[13] = target: Sodium-dependent serotonin transporter (Rattus norvegicus) (UniProt P31652); test: Specific binding of [18F]AFA in rat hypothalamus after nisoxetine treatment; n=3; type: functional, tissue-based; summary of the method: as §1
[14] = target: Sodium-dependent serotonin transporter (Rattus norvegicus) (UniProt P31652); test: Specific binding of [18F]AFA in rat frontal cortex after citalopram treatment; n=3; type: functional, tissue-based; summary of the method: as §1
[15] = target: Sodium-dependent serotonin transporter (Rattus norvegicus) (UniProt P31652); test: Specific binding of [18F]AFA in rat frontal cortex after nisoxetine treatment; n=3; type: functional, tissue-based; summary of the method: as §1
[16] = target: Sodium-dependent serotonin transporter (Rattus norvegicus) (UniProt P31652); test: Specific binding in rat hypothalamus at 10 min postinjection in vivo; type: functional, organism-based
Summary of the method: (§2)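 Male Sprague-Dawley rats, n=3 per time point, received about 20 µCi of F-18 radioligand in saline iv by tail vein and were killed at 10–120 min. %ID/g was measured with decay and tail-residual correction. Hypothalamic specific binding = (%ID/g hypothalamus − %ID/g cerebellum)/%ID/g cerebellum; mean ± SD.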

[17] = target: Sodium-dependent serotonin transporter (Rattus norvegicus) (UniProt P31652); test: Specific binding in rat hypothalamus at 30 min postinjection in vivo; type: functional, organism-based; summary of the method: as §2
[18] = target: Sodium-dependent serotonin transporter (Rattus norvegicus) (UniProt P31652); test: Specific binding in rat hypothalamus at 60 min postinjection in vivo; type: functional, organism-based; summary of the method: as §2
[19] = target: Sodium-dependent serotonin transporter (Rattus norvegicus) (UniProt P31652); test: Specific binding in rat hypothalamus at 90 min postinjection in vivo; type: functional, organism-based; summary of the method: as §2
[20] = target: Sodium-dependent serotonin transporter (Rattus norvegicus) (UniProt P31652); test: Specific binding in rat hypothalamus at 120 min postinjection in vivo; type: functional, organism-based; summary of the method: as §2
Rattus norvegicus [21] = organism: Rattus norvegicus; test: Regional uptake of [18F]AFA in blood of rat pretreated with compound 7d; n=3; type: functional, organism-based
Rattus norvegicus [22] = organism: Rattus norvegicus; test: Regional uptake of [18F]AFA in striatum of rat pretreated with compound 7d; n=3; type: functional, organism-based
Rattus norvegicus [23] = organism: Rattus norvegicus; test: Regional uptake of [18F]AFA in cerebellum of rat pretreated with compound 7d; n=3; type: functional, organism-based
Rattus norvegicus [24] = organism: Rattus norvegicus; test: Regional uptake of [18F]-AFA in blood of rat pretreated with compound GBR-12935; n=3; type: functional, organism-based
Summary of the method: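 Male Sprague-Dawley rats, three per group, received blocker (2 mg/kg iv in saline) or saline only (controls) 10–15 min before about 20 µCi of tail-vein F-18 radioligand. Killed 60 min after tracer. Blood and brain regions weighed and gamma-counted. %ID/g was decay- and tail-corrected; mean ± SD.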

Sequence of Sodium-dependent serotonin transporter (Rattus norvegicus) (P31652 whole entry): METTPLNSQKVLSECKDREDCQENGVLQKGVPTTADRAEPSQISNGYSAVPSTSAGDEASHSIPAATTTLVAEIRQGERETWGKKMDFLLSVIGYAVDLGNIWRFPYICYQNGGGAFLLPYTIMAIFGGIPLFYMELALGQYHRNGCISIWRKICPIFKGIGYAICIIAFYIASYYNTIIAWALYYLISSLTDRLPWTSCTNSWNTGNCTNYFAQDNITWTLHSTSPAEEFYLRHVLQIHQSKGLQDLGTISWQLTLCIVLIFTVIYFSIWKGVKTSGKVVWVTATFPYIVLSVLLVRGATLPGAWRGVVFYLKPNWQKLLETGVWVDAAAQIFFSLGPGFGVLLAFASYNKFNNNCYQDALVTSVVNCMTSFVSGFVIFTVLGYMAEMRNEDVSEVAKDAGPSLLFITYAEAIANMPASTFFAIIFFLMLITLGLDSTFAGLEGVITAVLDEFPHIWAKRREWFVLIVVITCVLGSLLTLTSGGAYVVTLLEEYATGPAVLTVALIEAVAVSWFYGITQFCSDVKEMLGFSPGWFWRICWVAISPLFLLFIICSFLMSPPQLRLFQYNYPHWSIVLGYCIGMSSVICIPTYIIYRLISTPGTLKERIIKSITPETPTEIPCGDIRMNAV

CN(C)Cc1ccccc1Sc1ccc(CF)cc1N
Specific binding [1]: 4.37 %ID/g | Specific binding [2]: 4.38 %ID/g | Specific binding [3]: 0.52 %ID/g | Specific binding [4]: 3.59 %ID/g | Specific binding [5]: 1.05 %ID/g | Specific binding [6]: 4.71 %ID/g | Specific binding [7]: 3.51 %ID/g | Specific binding [8]: 5.3 %ID/g | Specific binding [9]: 0.67 %ID/g | Specific binding [10]: 2.72 %ID/g | Specific binding [11]: 3.83 %ID/g | Specific binding [12]: 1.37 %ID/g | Specific binding [13]: 5.24 %ID/g | Specific binding [14]: 0.36 %ID/g | Specific binding [15]: 4.02 %ID/g | Specific binding [16]: 0.98 %ID/g | Specific binding [17]: 2.27 %ID/g | Specific binding [18]: 4.56 %ID/g | Specific binding (dimensionless ratio) [19]: 5.81 | Specific binding (dimensionless ratio) [20]: 8.37 | Uptake (Rattus norvegicus [21]): 0.11 %ID/g | Uptake (Rattus norvegicus [22]): 0.14 %ID/g | Uptake (Rattus norvegicus [23]): 0.09 %ID/g | Uptake (Rattus norvegicus [24]): 0.11 %ID/g
